The results in this text go back to ChEMBL document CHEMBL1138428, “5-Heteroatom substituted pyrazoles as canine COX-2 inhibitors. Part III: molecular modeling studies on binding contribution of 1-(5-methylsulfonyl)pyrid-2-yl and 4-nitrile” (Bioorg Med Chem Lett, 2007).

In brackets after ≈: the same amount, converted by molar mass.

The species named for data set [1] is Canis lupus familiaris. Briefly: Inhibition of COX2 in canine whole blood at 0.5 uM. The data set is classed as tissue-based.
Data set [2] can be described thus: Inhibition of COX2 in canine whole blood. The data set is classed as tissue-based. The conditions noted are these: Canis lupus familiaris. The essentials:
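Heparinized canine whole blood (0.5 mL) added to drug plus LPS to stimulate PGE2, then incubated overnight at 37 °C. Controls were LPS without drug (maximum) and vehicle only (background). EDTA added to 0.3% final, samples centrifuged, and plasma stored at −20 °C. PGE2 measured by EIA. Run in duplicate or triplicate.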

A short description of data set [3]: Inhibition of COX1 in canine whole blood. The data set is classed as tissue-based. The conditions noted are these: Canis lupus familiaris. The essentials:
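Canine whole blood without heparin (0.5 mL) added directly to drug, then incubated 1 h at 37 °C. COX-1 activity read as platelet thromboxane B2 by enzyme immunoassay, with no-drug samples as maximum-TXB2 controls. Run in duplicate or triplicate.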

The species entered for data set [4] is Canis lupus familiaris. Briefly: Selectivity for COX2 over COX1 in canine whole blood. In kind it is tissue-based.
The nature of data set [5]: Aqueous solubility of the compound. In kind it is physicochemical.

One may read the inhibition as how much of the control response was suppressed. A lower inhibition goes with a weak effect. One may read the IC50 as the concentration that gives 50% inhibition. Higher therefore signals a need for much substance. The term solubility denotes the dissolved amount per volume that the medium holds. Read a low solubility as little dissolved substance. In the data set filed under Canis lupus familiaris [1], `CS(=O)(=O)c1ccc(-n2nc(C(F)F)c(C#N)c2NC2CCCC2)nc1` displayed an inhibition of 100%. Moreover, the results for the concentration for half-maximal inhibition (IC50) in data set [2] and in data set [3] were 0.08 µM and 12.1 µM, respectively. Moreover, in the data set filed under Canis lupus familiaris [4], the Ratio IC50 stood at 151. The concentration in solution in data set [5] (solubility) was 25 µg/mL (≈ 65.5 µM).
